Test results reported in ChEMBL document CHEMBL1811881, “Development of 3-substituted-androsterone derivatives as potent inhibitors of 17β-hydroxysteroid dehydrogenase type 3” (Bioorg Med Chem, 2011).

Legend:
Type in all cases: cell-based
[1] = molecular target: T1, 17-beta-hydroxysteroid dehydrogenase type 3 (Homo sapiens) (UniProt P37058); test: Inhibition of 17Beta-HSD3 expressed in homogenized HEK293 cells assessed as transformation of [14C]-4-androstene-3,17-dione into [14C]-testosterone in presence of NADPH at 0.01 uM
T1 sequence (whole entry): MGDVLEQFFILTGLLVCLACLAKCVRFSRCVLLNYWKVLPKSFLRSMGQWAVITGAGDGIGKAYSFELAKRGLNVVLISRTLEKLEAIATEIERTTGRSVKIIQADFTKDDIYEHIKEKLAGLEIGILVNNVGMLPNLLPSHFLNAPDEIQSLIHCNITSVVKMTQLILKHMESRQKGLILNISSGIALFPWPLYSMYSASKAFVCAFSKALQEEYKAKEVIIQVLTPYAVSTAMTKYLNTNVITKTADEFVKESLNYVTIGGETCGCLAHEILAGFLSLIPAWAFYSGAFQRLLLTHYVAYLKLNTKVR
Outline: (§1)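 HEK-293 cells overexpressing 17β-HSD3 were briefly homogenized. The enzyme assay measured conversion of 50 nM [4-14C]-4-androstene-3,17-dione to [14C]-testosterone with NADPH in excess (5 mM). Inhibitor was dissolved in ethanol, and the ethanol-only control was used to derive % inhibition at each concentration. Error 10%.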

[2] = molecular target: T1, 17-beta-hydroxysteroid dehydrogenase type 3 (Homo sapiens); test: Inhibition of 17Beta-HSD3 expressed in homogenized HEK293 cells assessed as transformation of [14C]-4-androstene-3,17-dione into [14C]-testosterone in presence of NADPH at 0.1 uM; outline: as §1
[3] = molecular target: T1, 17-beta-hydroxysteroid dehydrogenase type 3 (Homo sapiens); test: Inhibition of 17Beta-HSD3 expressed in intact HEK293 cells assessed as transformation of [14C]-4-androstene-3,17-dione into [14C]-testosterone in presence of NADPH at 1 uM after 1 hr incubation
Outline: (§2)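 HEK-293 cells were grown in MEM with 10% FBS at 37 °C under 5% CO2, seeded at 200,000 cells/well, and transfected with 2 µg/well of a 17β-HSD3 expression plasmid. Intact cells then got 50 nM [4-14C]-4-androstene-3,17-dione plus inhibitor in ethanol (0.5% v/v) for 1 h. Radiolabelled steroids were extracted from the medium and quantified. Triplicate; % transformation was used to derive IC50.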

[4] = molecular target: T1, 17-beta-hydroxysteroid dehydrogenase type 3 (Homo sapiens); test: Inhibition of 17Beta-HSD3 expressed in intact HEK293 cells assessed as transformation of [14C]-4-androstene-3,17-dione into [14C]-testosterone in presence of NADPH at 0.1 uM after 1 hr incubation; outline: as §2
[5] = molecular target: T1, 17-beta-hydroxysteroid dehydrogenase type 3 (Homo sapiens); test: Inhibition of 17Beta-HSD3 expressed in homogenized HEK293 cells assessed as transformation of [14C]-4-androstene-3,17-dione into [14C]-testosterone in presence of NADPH at 1 uM; outline: as §1

Structure (SMILES)	inhibition [1] [%]	inhibition [2] [%]	inhibition [3] [%]	inhibition [4] [%]	inhibition [5] [%]
C[C@]12CC[C@](O)(CN3CCN(C(=O)C4CCCCC4)CC3)C[C@@H]1CC[C@@H]1[C@@H]2CC[C@]2(C)C(=O)CC[C@@H]12	19	75	70	–	–
C[C@@H]1CN(Cc2cccnc2)[C@@H](C)CN1C[C@@]1(O)CC[C@@]2(C)[C@@H](CC[C@@H]3[C@@H]2CC[C@]2(C)C(=O)CC[C@@H]32)C1	17	47	58	–	–
C[C@]12CC[C@](O)(CN3CCN(Cc4cccnc4)CC3)C[C@@H]1CC[C@@H]1[C@@H]2CC[C@]2(C)C(=O)CC[C@@H]12	10	33	63	–	–
C[C@]12CC[C@](O)(CN3CCN(Cc4cccc(SC(F)(F)F)c4)CC3)C[C@@H]1CC[C@@H]1[C@@H]2CC[C@]2(C)C(=O)CC[C@@H]12	3	91	62	–	–
C[C@@H]1CN(Cc2cccc(Cl)c2)[C@@H](C)CN1C[C@@]1(O)CC[C@@]2(C)[C@@H](CC[C@@H]3[C@@H]2CC[C@]2(C)C(=O)CC[C@@H]32)C1	26	84	55	–	–
C[C@]12CC[C@@]3(C[C@@H]1CC[C@@H]1[C@@H]2CC[C@]2(C)C(=O)CC[C@@H]12)CN(CCO)C(=O)O3	0	9	–	16	38
Cc1ccc(CN2C[C@]3(CC[C@@]4(C)[C@@H](CC[C@@H]5[C@@H]4CC[C@]4(C)C(=O)C(C)(C)C[C@@H]54)C3)OC2=O)cc1	2	22	–	18	74
C[C@]12CC[C@@]3(C[C@@H]1CC[C@@H]1[C@@H]2CC[C@]2(C)C(=O)CC[C@@H]12)CN(CCBr)C(=O)O3	17	69	–	31	93
COc1ccc(CN2C[C@]3(CC[C@@]4(C)[C@@H](CC[C@@H]5[C@@H]4CC[C@]4(C)C(=O)CC[C@@H]54)C3)OC2=O)cc1	5	84	–	43	93
C[C@]12CC[C@@]3(C[C@@H]1CC[C@@H]1[C@@H]2CC[C@]2(C)C(=O)CC[C@@H]12)CN(CCN1CCCCC1)C(=O)O3	0	0	–	10	21
C[C@@H]1CN(Cc2cccc(C(F)(F)F)c2)[C@@H](C)CN1C[C@@]1(O)CC[C@@]2(C)[C@@H](CC[C@@H]3[C@@H]2CC[C@]2(C)C(=O)CC[C@@H]32)C1	31	89	78	–	–
C[C@@H]1CN(Cc2cccc(SC(F)(F)F)c2)[C@@H](C)CN1C[C@@]1(O)CC[C@@]2(C)[C@@H](CC[C@@H]3[C@@H]2CC[C@]2(C)C(=O)CC[C@@H]32)C1	18	88	58	–	–
C[C@]12CC[C@@]3(C[C@@H]1CC[C@@H]1[C@@H]2CC[C@]2(C)C(=O)CC[C@@H]12)CN(CCC(CN1CCOCC1)OC(=O)CCC1CCCC1)C(=O)O3 (stereo not given in full)	2	79	–	49	94
Cc1ccc(CN2C[C@]3(CC[C@@]4(C)[C@@H](CC[C@@H]5[C@@H]4CC[C@]4(C)C(=O)CC[C@@H]54)C3)OC2=O)cc1	17	81	–	38	93
CCCN(CCN1C[C@]2(CC[C@@]3(C)[C@@H](CC[C@@H]4[C@@H]3CC[C@]3(C)C(=O)CC[C@@H]43)C2)OC1=O)C(=O)CC	0	35	–	25	80
C[C@]12CC[C@](O)(CN3CCN(S(=O)(=O)c4cccc(C(F)(F)F)c4)CC3)C[C@@H]1CC[C@@H]1[C@@H]2CC[C@]2(C)C(=O)CC[C@@H]12	21	82	71	–	–
Cc1cccc(S(=O)(=O)CCN2C[C@]3(CC[C@@]4(C)[C@@H](CC[C@@H]5[C@@H]4CC[C@]4(C)C(=O)CC[C@@H]54)C3)OC2=O)c1	0	52	–	5	93
